Measurements reported in article PMC6583925 (Journal of medicinal chemistry, 2019).

What was measured:
ABHD12 = biological target: T1, ABHD12 (Homo sapiens, UniProt Q8N2K0); conditions: cited from earlier work
T1 sequence (Q8N2K0 1-398): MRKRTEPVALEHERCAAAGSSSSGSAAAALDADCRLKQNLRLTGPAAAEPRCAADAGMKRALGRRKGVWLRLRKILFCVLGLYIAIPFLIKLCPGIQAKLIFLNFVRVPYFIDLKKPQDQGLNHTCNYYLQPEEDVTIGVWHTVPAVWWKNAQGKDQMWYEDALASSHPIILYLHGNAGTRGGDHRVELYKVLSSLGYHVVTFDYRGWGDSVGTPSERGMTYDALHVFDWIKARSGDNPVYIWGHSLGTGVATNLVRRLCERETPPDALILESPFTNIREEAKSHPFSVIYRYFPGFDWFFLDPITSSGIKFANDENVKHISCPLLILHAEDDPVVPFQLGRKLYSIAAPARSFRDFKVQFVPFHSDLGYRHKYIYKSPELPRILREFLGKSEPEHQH

[1] = system: lymphocytic choriomeningitis virus (LCMV) clone 13; conditions: mice; cited from earlier work
THP-1 macrophages = assay: cytokine measurements in M1-polarized THP-1 macrophages; format: cell-based, human; conditions: M1 stage THP-1 macrophages; DO264 0.1, 0.5, 1 μM, DO271 1 μM; 6 and 24 h
[2] = 30 mg/kg, cited from earlier work
[3] = mice, four weeks of inhibitor treatment; cited from earlier work
[4] = system: broader panel of cell lines; assay: cell viability assay; format: cell-based; conditions: all cell lines, 72 h
THP1 cells = assay: cell viability assay; format: cell-based, human; conditions: 72 h, CellTiter-Glo
Procedure, shortened: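 THP-1 cells maintained in RPMI 1640 with 10% heat-inactivated FBS and 0.05 mM 2-mercaptoethanol at 2×105 to 1×10^6 cells/ml. Seeded at 3,000 cells per well; test compound added after 24 h at final 0.1 to 10 μM. After 72 h incubation, viability was read by CellTiter-Glo luminescence and normalized to vehicle-treated controls.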

serine hydrolases = assay: selectivity by gel-based ABPP with FP-Rh in mouse brain proteome; format: biochemical; conditions: FP-Rh probe
Procedure, shortened: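 Mouse brain homogenised in DPBS and cleared at 1,400 × g. Membranes pelleted at 16,000 × g (45 min, 4 °C) and resuspended in DPBS; used at 1 mg/mL. Test compound pretreatment: (thio)ureas 20 min at room temperature, NHH-carbamates 45 min at 37 °C. FP-Rh labelling (1 μM final) 45 min at 37 °C. Readout: 10% SDS-PAGE, in-gel fluorescence, band intensities quantified.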

[5] = system: brain lyso-PS/PI and C20:4 PS content; conditions: mice; cited from earlier work

FC(F)(F)Oc1ccc(Oc2ccnc(N3CCC(NC(=S)Nc4cccnc4)CC3)c2Cl)c(Cl)c1 [DO264]
concentration giving full engagement of ABHD12 (ABHD12): 1 µM | immunological responses to LCMV clone 13 infection [1]: heightened immunological responses | CCL3 level (THP-1 macrophages): elevated | CCL4 level (THP-1 macrophages): elevated | IL-1β level (THP-1 macrophages): concentration-dependent increases | TNF-α level (THP-1 macrophages): concentration-dependent increases | toxicity in mice ([2]; treatment for several weeks): without overt signs of toxicity | total exposure levels in the periphery and brain ([2]; mice, p.o. or i.p. dosing): 3 to 9 µM | auditory defects [3]: did not exhibit the auditory defects observed in ABHD12–/– mice | cytotoxicity at 1 μM [4]: without displaying cytotoxicity | concentration that impaired the viability of THP1 cells (THP1 cells): ≥ 5 µM | selectivity / off-targets among serine hydrolases (serine hydrolases): excellent selectivity over other serine hydrolases | brain lyso-PS/PI and C20:4 PS content [5]: substantial elevations
